Source: PubChem (Broad Institute)
This excerpt belongs to a sample that is enriched for hits.
T cruzi growth-1: inhibitors of T. cruzi proliferation; 77,000 tested, 5.9% active; inhibition, % at 8.34 µM; AID 624255; T. cruzi beta-gal in NIH3T3, GalScreen luminescence, 90 h;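 active = mean inhibition above about 93%, with at least 55% of replicates each passing it, limit read from the data, passing the limit was not always enough; inconclusive = only one of those two conditions holds; inactive = neither condition holds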
KDM4C inh: blocks human GASC-1 (KDM4C) demethylase activity | inhibition, % at 12.5 µM | GST-KDM4C 2-372, H3K9me3 peptide, LANCE TR-FRET | AID 720574 | 96,000 tested, 0.15% active;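 active = mean replicate inhibition above about 25%, with at least 55% of replicates also reaching it, limit read from the data, passing the limit was not always enough; inconclusive = only one of those two conditions met; inactive = neither condition met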
Target sequence (Q9H3R0 2-372 limits assumed): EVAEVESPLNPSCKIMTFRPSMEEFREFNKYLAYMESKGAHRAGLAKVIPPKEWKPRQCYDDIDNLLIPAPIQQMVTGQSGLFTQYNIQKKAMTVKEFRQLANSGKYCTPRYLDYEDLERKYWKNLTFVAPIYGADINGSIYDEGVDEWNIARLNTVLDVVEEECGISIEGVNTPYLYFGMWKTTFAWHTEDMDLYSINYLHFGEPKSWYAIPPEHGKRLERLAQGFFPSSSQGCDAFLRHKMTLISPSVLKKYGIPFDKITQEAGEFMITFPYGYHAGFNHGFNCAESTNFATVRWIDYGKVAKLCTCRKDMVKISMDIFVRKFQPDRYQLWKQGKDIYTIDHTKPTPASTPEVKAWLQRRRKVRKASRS
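System: N-terminal GST-fused human GASC-1 (KDM4C) fragment, residues 2-372 / Amount: 10 nM GST-KDM4C in enzyme reaction / Also added: H3K9me3 peptide with Fe(II)/2OG / Times: 30 min demethylation and 1 h detection at room temperature / Signal: LANCE TR-FRET / Read-out basis: Fall in 671/618 emission ratio as inhibition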
IDH1 R132H inh: inhibitors of human IDH1 R132H | O75874 | IDH1 R132H reductase, diaphorase/resazurin fluorescence, 60 min | inhibition, % at 10 µM | 70,000 tested, 0.18% active; in the data active = inhibition above about 34%; inconclusive = no clear call, values can overlap the other calls; inactive = below about 11%
Target sequence (O75874 whole entry R132H): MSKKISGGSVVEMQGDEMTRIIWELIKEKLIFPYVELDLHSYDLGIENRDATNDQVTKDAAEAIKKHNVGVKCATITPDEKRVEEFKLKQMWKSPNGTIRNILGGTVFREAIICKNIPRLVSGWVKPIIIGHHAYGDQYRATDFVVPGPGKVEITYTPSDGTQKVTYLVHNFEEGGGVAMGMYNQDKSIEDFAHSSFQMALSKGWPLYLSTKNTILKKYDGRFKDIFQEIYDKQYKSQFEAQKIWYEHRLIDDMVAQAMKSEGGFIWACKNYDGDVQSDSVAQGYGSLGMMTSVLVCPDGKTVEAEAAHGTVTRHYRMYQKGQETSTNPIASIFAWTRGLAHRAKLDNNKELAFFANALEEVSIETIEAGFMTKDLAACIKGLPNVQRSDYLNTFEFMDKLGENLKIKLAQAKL
T cruzi growth-2: blocks T. cruzi growth in NIH3T3 host cells | shares compounds with T cruzi growth-1 | inhibition, % at 8.35 µM | T. cruzi beta-gal in NIH3T3, GalScreen luminescence, 90 h | 5,600 tested, 72% active;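 active = mean replicate inhibition above about 95% and at least 55% of replicates individually reaching it, limit read from the data; inconclusive = only one of the two criteria is met; inactive = neither criterion is met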
T cruzi growth-3: inhibitors of T. cruzi proliferation; 5,600 tested, 21% active; T. cruzi beta-gal in NIH3T3, GalScreen luminescence, 90 h; shares compounds with T cruzi growth-1; AID 651740; inhibition, % at 2.09 µM;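 active = mean inhibition above about 95%, with at least 55% of replicates also reaching it, limit read from the data; inconclusive = meets just one of the two conditions; inactive = meets neither condition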
NIH3T3 tox: kills mouse NIH/3T3 fibroblasts | AID 651742 | cytotoxicity (signal decrease), % at 8.35 µM | shares compounds with T cruzi growth-1 | NIH/3T3 viability, CellTiter-Glo ATP luminescence, 90 h | 5,600 tested, 14% active;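 active = mean signal decrease across replicates above about 35% based on untreated-well scatter, with enough replicates individually passing, limit read from the data; inconclusive = no rule stated though some were filed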
NIH3T3 tox 2: kills mouse NIH/3T3 fibroblasts; shares compounds with T cruzi growth-1; AID 651744; 5,600 tested, 56% active; NIH/3T3 viability, CellTiter-Glo ATP luminescence, 90 h; inhibition, % at 24.9 µM;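 active = mean loss of cell viability signal at or above a set limit, and enough replicates individually reaching it; inconclusive = meets only the mean limit or only the replicate share; inactive = meets neither condition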
Each line names hits and unclear results; the compound was inactive in the other large screens (follow-up assays come after a bar, where shown); ! = a repeat was not active.

C[C@H](CO)N1C[C@H](C)[C@@H](CN(C)Cc2ccccc2)OCCCC[C@H](C)Oc2ccc(N(C)C)cc2C1=O	T cruzi growth-1 100! | T cruzi growth-2 inactive | T cruzi growth-3 inactive | NIH3T3 tox inactive | NIH3T3 tox 2 inactive
OC[C@@H]1[C@@H](c2ccc(/C=C/c3ccccc3)cc2)[C@@H]2CN(Cc3cccnc3)CCCCN12	T cruzi growth-1 inconclusive (no result: IDH1 R132H inh) | T cruzi growth-2 104 | T cruzi growth-3 inactive | NIH3T3 tox 46 | NIH3T3 tox 2 103
COc1ccc(C#Cc2ccc3c(c2)[C@H]2[C@H](CCN2S(=O)(=O)c2ccccc2C)[C@H](CO)N3)cc1	none (no result: IDH1 R132H inh)
CN(C)C(=O)c1cccc(-c2ccc3c(c2)[C@H]2[C@H](CCN2C(=O)C2CCOCC2)[C@H](CO)N3)c1	none (no result: IDH1 R132H inh)
CC=Cc1ccc2n(c1=O)C[C@@H]1[C@@H](CO)[C@H](C(=O)N3CCc4ccccc4C3)[C@H]2N1CC (mixture of isomers)	none (no result: IDH1 R132H inh)
COc1ccc(S(=O)(=O)N(C)C[C@@H]2OCCCC[C@H](C)Oc3ccc(NC(=O)Nc4ccccc4)cc3C(=O)N([C@H](C)CO)C[C@@H]2C)cc1	T cruzi growth-1 110 | T cruzi growth-2 106 | T cruzi growth-3 inactive | NIH3T3 tox inactive | NIH3T3 tox 2 inactive
O=C(C[C@@H]1C[C@H]2c3cc(NS(=O)(=O)c4ccc(F)cc4)ccc3O[C@H]2[C@H](CO)O1)N1CCc2ccccc2C1	T cruzi growth-1 inconclusive | T cruzi growth-2 inactive | T cruzi growth-3 inactive | NIH3T3 tox inactive | NIH3T3 tox 2 inactive
N#C[C@@H]1[C@H](c2ccc(-c3ccccc3)cc2)[C@H](CO)N1C(=O)Cc1ccccc1	T cruzi growth-1 inconclusive (no result: IDH1 R132H inh) | T cruzi growth-2 103 | T cruzi growth-3 inactive | NIH3T3 tox inactive | NIH3T3 tox 2 inactive
Cc1nc(SCC(=O)c2ccc3c(c2)OCCO3)c2c3c(sc2n1)CCC3	none (no result: T cruzi growth-1, KDM4C inh)
CC(N=Cc1nc2ccccc2n1C)C12CC3CC(CC(C3)C1)C2 (centres undefined)	none (no result: T cruzi growth-1, KDM4C inh)
O=C(CCCN1C(=O)c2ccccc2C1=O)Nc1ccc2ccccc2c1	none (no result: T cruzi growth-1, KDM4C inh)
CC=Cc1ccc2n(c1=O)C[C@H]1[C@H](CO)[C@@H](C(=O)NCc3ccccn3)[C@@H]2N1CCC (mixture of isomers)	T cruzi growth-1 108.3 (no result: IDH1 R132H inh) | T cruzi growth-2 109.8 | T cruzi growth-3 inactive | NIH3T3 tox inactive | NIH3T3 tox 2 inactive
S=C(Nc1ccc(Cl)cc1)N1CCN=C1Nc1ccc(Cl)cc1	none (no result: T cruzi growth-1, KDM4C inh)
C[C@H](CO)N1C[C@H](C)[C@@H](CN(C)Cc2ccc(C(F)(F)F)cc2)Oc2ccc(NC(=O)C3CC3)cc2CC1=O	T cruzi growth-1 102 | T cruzi growth-2 105 | T cruzi growth-3 99 | NIH3T3 tox inactive | NIH3T3 tox 2 inactive
O=C(C[C@@H]1CC[C@H]2[C@@H](COC[C@@H](O)CN2S(=O)(=O)c2ccc(Cl)cc2)O1)NCc1ccc(Cl)c(Cl)c1	none (no result: IDH1 R132H inh)
COC(=O)c1ccc(NC(=O)CSc2nc3ccccc3c(=O)n2-c2ccc(Cl)cc2)cc1	none (no result: T cruzi growth-1, KDM4C inh)
O=C(O)c1cc(NC(=O)C2CC=CCC2C(=O)O)ccc1Cl (centres undefined)	none (no result: T cruzi growth-1, KDM4C inh)
COc1cccc(NC(=O)CNC(=O)c2ccco2)c1	none (no result: T cruzi growth-1, KDM4C inh)
O=C(C[C@@H]1CC[C@@H]2[C@H](COC[C@@H](O)CN2Cc2ccc3c(c2)OCO3)O1)Nc1ccc(-c2ccccc2)cc1	T cruzi growth-1 102 (no result: IDH1 R132H inh) | T cruzi growth-2 97 | T cruzi growth-3 inactive | NIH3T3 tox 36 | NIH3T3 tox 2 51
CCN(CC)C(=O)c1sc(NC(=S)Nc2nc(C)cc(C)n2)c(C(=O)OC)c1C	none (no result: T cruzi growth-1, KDM4C inh)
O=C(CSc1ccccn1)Nc1c(C(=O)c2ccc(F)cc2)oc2ccccc12	none (no result: T cruzi growth-1, KDM4C inh)
CC(Oc1cccc(Br)c1)C(=O)NCc1ccco1 (centres undefined)	none (no result: T cruzi growth-1, KDM4C inh)
COc1ccccc1NC(=O)CSC1CC(=O)N(c2ccc(C)cc2)C1=O (centres undefined)	none (no result: T cruzi growth-1, KDM4C inh)
COc1cc(C)c(C(=O)Oc2cc(C)c(C(=O)Oc3cc(C)c(C(=O)NC(C)C(=O)O)c(O)c3)c(O[C@@H]3O[C@H](CO)[C@@H](O)[C@H](O)[C@H]3OC(C)=O)c2)c(O)c1 (some centres undefined)	none (no result: T cruzi growth-1, KDM4C inh)
Cc1cc(C)nc(SCC(=O)Nc2cccc(C(=O)O)c2)n1	none (no result: T cruzi growth-1, KDM4C inh)
N#C[C@H]1[C@@H](c2ccc(/C=C/c3ccccc3)cc2)[C@@H](CO)N1C(=O)C1CCCC1	T cruzi growth-1 inconclusive (no result: IDH1 R132H inh) | T cruzi growth-2 95 | T cruzi growth-3 inactive | NIH3T3 tox inactive | NIH3T3 tox 2 27
CS(=O)(=O)Nc1ccc2c(c1)[C@@H]1C[C@@H](CC(=O)N3CCc4ccccc4C3)O[C@@H](CO)[C@@H]1O2	none (no result: T cruzi growth-1)
Cc1ccc(S(=O)(=O)Nc2ccc3c(c2)C(=O)N([C@H](C)CO)C[C@H](C)[C@H](CN(C)Cc2ccc4c(c2)OCO4)OCCCC[C@H](C)O3)cc1	none
COc1ccccc1CN=c1c([N+](=O)[O-])nn(-c2ccccc2)n1O	none (no result: T cruzi growth-1, KDM4C inh)
COc1ccc(NC(=O)N(C)C[C@H]2OCCCC[C@@H](C)Oc3ccc(NC(=O)C4CCCCC4)cc3C(=O)N([C@@H](C)CO)C[C@H]2C)cc1	T cruzi growth-1 97 | T cruzi growth-2 98 | T cruzi growth-3 inactive | NIH3T3 tox inactive | NIH3T3 tox 2 inactive
O=C1C(=O)N(CCCn2ccnc2)C(c2ccc(Cl)cc2)C1C(=O)c1cccs1 (centres undefined)	none (no result: T cruzi growth-1, KDM4C inh)
COc1ccc(S(=O)(=O)N2CC[C@@H]3[C@H]2c2cc(C#Cc4ccccc4OC)ccc2N[C@@H]3CO)cc1	T cruzi growth-1 107 (no result: IDH1 R132H inh) | T cruzi growth-2 106 | T cruzi growth-3 111 | NIH3T3 tox inactive | NIH3T3 tox 2 inactive
Cc1ccc(S(=O)(=O)Nc2ccc3c(c2)C(=O)N([C@H](C)CO)C[C@@H](C)[C@H](CN(C)Cc2ccc4c(c2)OCO4)OCCCC[C@@H](C)O3)cc1	T cruzi growth-1 101.7 (no result: IDH1 R132H inh) | T cruzi growth-2 108.5 | T cruzi growth-3 inactive | NIH3T3 tox inactive | NIH3T3 tox 2 81.5
Cc1noc(C)c1S(=O)(=O)Nc1ccc2c(c1)C(=O)N([C@@H](C)CO)C[C@@H](C)[C@H](CN(C)Cc1ccc3c(c1)OCO3)OCCCC[C@H](C)O2	none (no result: IDH1 R132H inh)
Cc1ccc(S(=O)(=O)Nc2ccc3c(c2)C(=O)N([C@@H](C)CO)C[C@H](C)[C@@H](CN(C)C(=O)Nc2ccc(C(F)(F)F)cc2)OCCCC[C@@H](C)O3)cc1	none
C[C@@H]1CCCCO[C@H](CN(C)Cc2ccc(C(F)(F)F)cc2)[C@@H](C)CN([C@@H](C)CO)C(=O)c2cc(NC(=O)Nc3cccc4ccccc34)ccc2O1	none
